This is a sample that favours compounds with a hit; in the whole collection about 2% have one here.
Scp1 inh: Scp-1 (human) phosphatase inhibition | Q9GZU7 | Recombinant Scp1, phosphopeptide, malachite green phosphate absorbance | inhibition, % at 20 µM | hit rate 0.88% among 340,000 | AID 493091;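 active means inhibition above about 50% at 20 µM, limit read from the data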;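 further: plate controls were DMSO wells with enzyme for no effect and wells lacking enzyme for full effect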
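Incubation: 45 min enzyme reaction at room temperature / System: truncated SCP-1 phosphatase (76-261aa) / Reagent: Phospho 17-mer peptide substrate / Buffer or medium: Acidic Tris acetate buffer with magnesium and detergent / Signal: absorbance at 630 nm / Doses: one concentration, 20 µM, with 1.0% DMSO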
LMPTP inh: blocks human LMPTP phosphatase. AID 651560. recombinant LMPTP-A, OMFP fluorogenic substrate, fluorescence intensity. hit rate 0.22% among 360,000. inhibition, % at 20 µM. P24666;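 active means compounds that cut the enzyme signal by at least half of the control window in the single-dose screen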;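 further: plate controls were DMSO wells with enzyme plus substrate for no effect and substrate without enzyme for full effect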
Target sequence (P24666 whole entry, looked up): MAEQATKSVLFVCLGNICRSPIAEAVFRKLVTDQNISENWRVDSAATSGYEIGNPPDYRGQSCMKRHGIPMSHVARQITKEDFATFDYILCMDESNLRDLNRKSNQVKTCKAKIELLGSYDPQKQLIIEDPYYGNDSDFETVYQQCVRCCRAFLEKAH
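Material: LMPTP-A; amount: 0.625 nM enzyme; doses: single 20 µM dose; times: reaction 50 min, room temperature, dark; technique: fluorescence intensity of OMFP turnover product; benchmarks: no-enzyme and uninhibited controls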
DNMT1 block: inhibitors of human DNMT1. DNMT1 molecular beacon, Hinp1I cleavage, fluorescence. inhibition (reported as % activation of signal), % at 10 µM. hit rate 0.83% among 360,000. AID 588458; in the data active means inhibition above about 50%
STEP inh: blocks human striatal-enriched tyrosine phosphatase. inhibition, % at 20 µM. hit rate 0.25% among 360,000. P54829. recombinant STEP, OMFP fluorogenic substrate, fluorescence. AID 588621;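 active means inhibition at 20 µM, scaled per plate between control wells, above about 37%, limit read from the data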;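 further: 0% = DMSO with enzyme and substrate and 100% = substrate only without enzyme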
Target sequence (P54829 whole entry, looked up): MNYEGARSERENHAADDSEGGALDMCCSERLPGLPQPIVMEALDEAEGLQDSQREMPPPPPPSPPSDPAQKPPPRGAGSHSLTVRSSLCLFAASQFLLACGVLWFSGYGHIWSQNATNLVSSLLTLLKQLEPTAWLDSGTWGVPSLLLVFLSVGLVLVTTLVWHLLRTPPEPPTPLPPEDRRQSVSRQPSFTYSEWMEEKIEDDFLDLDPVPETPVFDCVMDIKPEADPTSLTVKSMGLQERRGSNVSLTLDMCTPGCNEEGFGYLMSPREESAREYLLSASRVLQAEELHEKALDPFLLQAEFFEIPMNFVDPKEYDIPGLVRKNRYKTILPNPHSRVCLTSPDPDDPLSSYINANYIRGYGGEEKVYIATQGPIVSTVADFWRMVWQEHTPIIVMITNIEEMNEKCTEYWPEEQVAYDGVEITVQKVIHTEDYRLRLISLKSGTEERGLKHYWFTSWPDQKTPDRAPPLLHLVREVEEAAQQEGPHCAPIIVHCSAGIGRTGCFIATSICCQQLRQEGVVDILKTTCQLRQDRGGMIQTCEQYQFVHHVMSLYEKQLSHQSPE
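Material: STEP (striatal-enriched tyrosine phosphatase) enzyme, cell-free; Compound dosing: 20 µM single dose in 1% DMSO; Technique: fluorescence read at 480 nm ex / 540 nm em; Times: reaction 20 min, ambient temperature; Medium: 50 mM Bis-Tris pH 6.0 with 2.5 mM DTT and 0.005% Tween 20; Also added: OMFP at 25 µM.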
Rpn11 inh: inhibitors of human proteasome Rpn11. human 26S proteasome, Ub4-pepOG fluorescence polarization; 20S core pre-blocked with epoxomicin. inhibition, % at 20 µM. O00487. hit rate 0.59% among 360,000. AID 588493;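 active means inhibition at 20 µM, scaled to each plate's controls, above about 33%, limit read from the data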
Scp-1 conf: Scp-1 (human) inhibition, single-dose confirmed; shares compounds with Scp1 inh; recombinant SCP-1 catalytic domain, phosphate release, malachite green absorbance; inhibition, % at 20 µM; hit rate 61% among 2,500; AID 540281;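 further: plate controls were DMSO with enzyme for no effect and buffer wells lacking enzyme for full effect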
MG interference: counter-screen for Scp-1 inhibitors: colorimetric interference | Colorimetric interference counterscreen, malachite green absorbance 630 nm | apparent inhibition (interference), % at 20 µM | 2,500 tested, under 10 active | shares compounds with Scp1 inh;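 further: compounds added after enzyme reaction finished so only phosphate colour detection is probed; plate controls were DMSO wells with completed Scp-1 reaction for no effect and substrate wells lacking enzyme for full effect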
Scp1 DSF: binds human Scp-1, shifting its melting temperature. shares compounds with Scp1 inh. Recombinant SCP1, Sypro Orange thermal shift Tm. thermal shift relative to vanadate control, % at 40 µM. hit rate 25% among 1,500. AID 540329;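 active means substances whose mean melting-temperature shift, as a percentage of the reference inhibitor's shift, reaches about 5.3%, limit read from the data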;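 further: 0% = Tm of DMSO wells and 100% = Tm with sodium orthovanadate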
* = called active by the depositor; nt = no result given.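 How the source made its calls, unless noted: active means inhibition of at least 30% at 20 µM; inactive means the rest.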

SMILES | Scp1 inh | LMPTP inh | DNMT1 block | STEP inh | Rpn11 inh | Scp-1 conf | MG interference | Scp1 DSF
C=C1c2cccc(OC)c2O[C@H](C(=O)OCC)[C@@H]1CC(CC)CCCC (stereo partly specified) | 94.2* | 1.7 | 4.9 | -0.3 | -2.3 | 34.2* | -23.3 | -10.7
CN(C)C(=O)c1ccc(NC(=O)CSc2nnc(-c3cccs3)n2N)cc1 | -2.2 | -0.3 | 1.5 | -0.8 | 0.6 | nt | nt | nt
O=C(Nc1nc2ccsc2c(=O)s1)c1ccc(F)cc1Cl | 54.7* | 0.9 | 15.0 | 12.2 | 2.9 | 38.5* | -9.8 | -10.9
CC(=O)Oc1ccc(N2C(=O)C3C4C=CC(CC4)C3C2=O)cc1[N+](=O)[O-] (stereo unspecified) | -3.9 | -3.2 | 0.1 | 2.1 | 2.2 | nt | nt | nt
O=C(O)COc1ccc2c(c1)O/C(=C\c1ccco1)C2=O | 75.4* | 1.9 | 69.3* | 76.7* | -27.8 | 70.4* | 5.5 | 7.5*
N#Cc1c(SCC(=O)Nc2ccc(C(F)(F)F)cc2)sc2c(O)cc(=O)[nH]c12 | 49.9 | -1.4 | 0.6 | -0.9 | 9.4 | nt | nt | nt
O=C(N/N=C/c1ccco1)c1cc2ccccc2o1 | -5.1 | -0.9 | 1.2 | 0.2 | -7.2 | nt | nt | nt
Cc1ccccc1NC(=O)CSc1n[nH]c(-c2ccccn2)n1 | 62.8* | 0.3 | 0.5 | -1.1 | 5.0 | -20.3 | -19.1 | nt
N#Cc1cc(C(=O)c2cc(F)ccc2O)cn(Cc2ccccc2)c1=O | 20.8 | -0.3 | -5.5 | 4.7 | -3.3 | nt | nt | nt
CCCN(C(=O)/C=C/c1ccc(S(=O)(=O)N(CC)CC)cc1)C1CCS(=O)(=O)C1 (stereo unspecified) | -6.8 | -1.0 | 5.8 | 0.6 | -1.3 | nt | nt | nt
CCOc1ccc(N=Nc2ccc(O)c3ncccc23)cc1 | -9.8 | 3.5 | 4.1 | 1.2 | 23.4 | nt | nt | nt
Cc1cc(C)c2cc3c(N)c(C(=O)N4CCOCC4)sc3nc2c1 | 4.6 | 1.3 | -4.7 | 0.6 | 4.9 | nt | nt | nt
COc1c(O)cc2c(c1O)[C@@H]1OC(CO)C(O)C(O)[C@H]1OC2=O (stereo partly specified) | -0.7 | -0.4 | -1.0 | -1.6 | -4.8 | -7.4 | -5.2 | nt
CCOC(=O)C1(C)Oc2ccccc2C(C(=O)OC)=C1C(=O)OC (stereo unspecified) | 94.2* | -0.2 | 7.0 | 2.4 | -1.0 | 53.5* | -17.3 | -2.1
C[C@]12CC[C@H](O)C[C@@H]1CC[C@@H]1[C@@H]2CC[C@@]2(C)[C@H]1CCC(=O)[C@]21CCCO1 | 82.5* | -0.3 | 3.4 | 2.1 | -0.7 | -18.8 | -15.6 | nt
COc1cccc(/C=C2\SC(=S)N(C(C(=O)O)c3ccccc3)C2=O)c1OC (stereo unspecified) | -8.4 | -0.4 | 1.8 | 7.4 | 0.8 | nt | nt | nt
C1=CC2=NC34CCCCC3CC3=C(CCCC3)N4C2=CC1=NC1CCCCC1 (stereo unspecified) | 68.0* | 9.8 | -4.2 | 3.1 | 6.3 | -6.2 | -4.6 | nt
CCOc1cc(Br)c(Br)c(C=Nc2ccc(NC(C)=O)cc2)c1O | 75.0* | 7.3 | 8.3 | 13.4 | 24.2 | 71.8* | -14.0 | 2.3
COc1cc(NC(=O)c2ccc3c(c2)C(=O)N(CCC(C)C)C3=O)c(C(=O)O)cc1OC | 71.6* | 2.3 | 10.8 | 61.3* | 1.5 | 59.9* | -17.3 | 6.1*
CCOc1ccc(Br)cc1C(=O)N/N=C/c1ccc([N+](=O)[O-])cc1 | 80.9* | 38.4 | 16.2 | 20.6 | 7.8 | 32.1* | 3.6 | 2.8
CCOc1ccc(S(=O)(=O)N2CCN(C(=O)c3ccc(C)c(S(=O)(=O)N4CCOCC4)c3)CC2)cc1 | 6.9 | 1.1 | 0.7 | 3.5 | -1.5 | nt | nt | nt
COc1ccc(C(=O)Nc2nnc(Cc3cccs3)s2)cc1OC | -1.6 | 0.0 | -5.6 | 0.5 | 0.6 | nt | nt | nt
CCOC(=O)Cc1ccc(Nc2nc3cc(-c4ccccc4C)sc3c(=O)n2C)cc1 | nt | 1.3 | -25.7 | 0.7 | -0.6 | nt | nt | nt
Cc1nn(C)c(C)c1CCC(=O)N1CCCC(N2CCN(c3ccc(F)cc3)CC2)C1 (stereo unspecified) | -8.3 | 0.6 | 5.5 | 2.8 | 5.9 | nt | nt | nt
CCN1/C(=C\C(C)=O)Sc2ccc(OC)cc21 | 95.6* | -2.0 | 3.8 | 1.5 | -0.8 | 9.5 | -4.9 | nt
SMILES | Scp1 inh | LMPTP inh | DNMT1 block | STEP inh | Rpn11 inh | Scp-1 conf | MG interference | Scp1 DSF
CCCc1nc2sc3c(SCC(=O)NCc4ccco4)ncnc3c2c2c1CCC2 | 81.7* | 4.1 | 90.7* | 21.2 | 4.0 | 59.5* | -18.0 | 2.1
C#Cc1ccc([C@@H]2C=C(C(=O)O)O[C@H](OCc3ccc(CO)cc3)C2)cc1 | 56.9* | -0.1 | 45.4 | 2.1 | -1.4 | 67.9* | -0.2 | 2.3
Cc1cccc(N2CCN(C(=O)c3ccc(S(=O)(=O)N(C)c4ccccc4)cc3)CC2)c1C | 98.5* | 4.4 | -5.0 | -0.3 | 0.9 | 74.8* | -16.9 | -26.5
N#C/C(=C\c1cn(CCOc2ccccc2)c2ccccc12)C(=O)NCC1CCCO1 (stereo unspecified) | -17.5 | 5.9 | -10.2 | 4.0 | 0.3 | nt | nt | nt
CCCc1c(C(=O)N/N=C/c2ccc(C)s2)nnn1-c1nonc1N | 60.9* | 29.0 | 25.3 | 12.3 | 6.0 | 26.5 | -6.5 | nt
N#Cc1ccccc1NC(=O)COC(=O)/C=C/c1cn(-c2ccccc2)nc1-c1ccc(Cl)cc1 | -4.7 | 1.3 | 36.1 | 4.5 | -3.3 | nt | nt | nt
N/C(=N/OC(=O)c1cccc([N+](=O)[O-])c1)c1cccc([N+](=O)[O-])c1 | 95.2* | -0.5 | 2.7 | 4.4 | -10.2 | 74.6* | -21.7 | 6.6*
O=C(CSc1ccsc1[N+](=O)[O-])NCc1ccco1 | 56.7* | 3.6 | 29.0 | 4.7 | -15.4 | 61.1* | -15.6 | 4.9
CCN(CC(=O)NCc1cccs1)C(=O)c1cccc(S(=O)(=O)N(CC)c2ccccc2)c1 | -2.2 | -5.2 | 1.3 | -3.6 | -4.0 | nt | nt | nt
COc1ccc(Br)cc1C(=O)N/N=C/c1ccc([N+](=O)[O-])cc1 | 99.4* | 43.2 | 15.1 | 20.9 | -1.3 | 33.0* | -7.3 | 1.9
Cc1nc2ccc(NC(=O)N3CCCCC3)cc2nc1C | -4.2 | 0.5 | 3.3 | -3.6 | -3.2 | nt | nt | nt
CSc1n[nH]c(NCc2ccc(C)cc2)n1 | 55.1* | -0.1 | 1.6 | -3.3 | -2.9 | -7.1 | -11.7 | nt
C[C@@H]1CC=C[C@@H]2[C@H]1C(=O)N(Cc1ccccc1)[C@H]2c1cccc(C#Cc2ccccc2)c1 | 70.1* | 4.8 | 2.9 | 1.9 | -3.5 | 41.5* | -21.9 | -15.7
CCOC(=O)/C=C1\CC(C(=O)OCC)Oc2c(OC)cccc21 (stereo unspecified) | 103.5* | -0.7 | 6.6 | -1.3 | -0.2 | 66.6* | -15.6 | -14.2
CCCN1C(=O)/C(=C/c2ccco2)SC1=Nc1ccc(OC)cc1 | -20.7 | 1.6 | -6.0 | 4.4 | 2.5 | nt | nt | nt
CCn1c(SCC(=O)N/N=C/C(C)=C/c2ccco2)nnc1-c1ccccc1 | 88.0* | -0.2 | 9.5 | 2.1 | -10.6 | 50.4* | -11.8 | 4.2
